Source: PubChem BioAssay
Most compounds without a hit are left out; they make up all but 4% or so of the library.
FGF22 binding: shifts melting point of recombinant human FGF22 | recombinant FGF22 thermal shift, SYPRO orange fluorescence; percent of sucrose octasulfate shift, DMSO zero | AID 651658 | activity (Tm shift, normalised), % at 9.99 µM | 340,000 tested, 1.5% active | Q9HCT0;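 active = mean Tm shift, scaled 0 neutral to 100 positive control, at about 1.3% or above, every replicate too, limit read from the data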
Target sequence (Q9HCT0 whole entry, looked up): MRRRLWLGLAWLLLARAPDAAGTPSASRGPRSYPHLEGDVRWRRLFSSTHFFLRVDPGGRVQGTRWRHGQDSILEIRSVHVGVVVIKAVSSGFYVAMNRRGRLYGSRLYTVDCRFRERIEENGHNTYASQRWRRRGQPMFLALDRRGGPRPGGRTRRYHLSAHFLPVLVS
Ecoli rRNA inh: inhibitors of bacterial rRNA selective over humanized ribosomes | E. coli WT GFP vs humanized-ribosome RFP mutants, fluorescence, 24 h; stronger effect = lower value; DMSO median 0, no signal -100 | GFP signal change (wild-type ribosome), % (no concentration beside the values) | 350,000 tested, 1.6% active | AID 720706;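 active = significant combined selectivity score with lowered wild-type GFP, culture density cut under 30%, mutant RFP and density less affected; inactive = any of these conditions unmet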
FN deposition inh: fibronectin deposition inhibition; AH1F fibroblasts, Alexa488-fibronectin deposition fluorescence, overnight; inhibition, % at 12.6 µM; 350,000 tested, 0.086% active; AID 743247;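 active = mean inhibition across replicates of 30% or more, regardless of how many single replicates reach that level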
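Assay system: AH1F fibroblasts / Quantity: 10000 cells per well / Medium: DMEM plus 2% serum, read in PBS / Reagent: labelled fibronectin 24 nM / Dosing: single dose, pinned / Times: 1 h cell attachment, overnight exposure to compound and label / Signal: fluorescence, ex 485 nm, em 525 nm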
Statin myotox sup: suppressors of simvastatin-induced myotoxicity in C2C12 myotubes. ATP luminescence, 48 h; scaled: DMSO 0, geranylgeraniol control 100. rescue of ATP level, % at 7.49 µM. 330,000 tested, 0.78% active;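 active = mean ATP rescue above about 67%, or every replicate alone reaching that limit, limit read from the data, passing the limit was not always enough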;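 note: myotubes were challenged with 10 µM simvastatin during compound exposure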
E-selectin induc: E-selectin induction on HUVECs | 260,000 tested, 0.37% active | HUVEC E-selectin immunofluorescence imaging; normalized: neutral wells 0, TNF-alpha wells 100 | P16581 | activation, % at 7.58 µM;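 active = mean E-selectin-positive cell signal at least 10% of the positive control, reached in at least 60% of replicates, without over 20% cell loss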
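Read-out basis: % PE-positive cells; Test system: HUVEC primary endothelial cells; Technique: immunofluorescence imaging; Dosing: single-point compound dose.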
SIRT5 block: sirtuin-5 (human) deacylase inhibition; Q9NXA8; Purified SirT5, succinyl-peptide AMC, trypsin-coupled fluorescence; inhibition, % at 15 µM; 330,000 tested, 1.1% active; in the data active = inhibition above about 15%
Target sequence (Q9NXA8 whole entry, looked up): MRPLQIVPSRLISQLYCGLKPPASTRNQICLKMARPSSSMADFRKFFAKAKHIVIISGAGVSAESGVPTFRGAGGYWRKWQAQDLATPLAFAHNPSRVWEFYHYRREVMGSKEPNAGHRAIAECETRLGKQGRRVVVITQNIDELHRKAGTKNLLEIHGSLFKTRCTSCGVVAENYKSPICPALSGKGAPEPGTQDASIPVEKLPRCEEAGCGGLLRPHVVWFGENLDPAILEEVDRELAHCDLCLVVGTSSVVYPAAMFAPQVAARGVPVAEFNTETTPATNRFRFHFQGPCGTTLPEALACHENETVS
Hits are given with their value; – = inactive; ? = inconclusive; · = no result given.

SMILES	FGF22 binding	Ecoli rRNA inh	FN deposition inh	Statin myotox sup	E-selectin induc	SIRT5 block
CCC(=O)N(C)C[C@H]1Oc2ncc(C3=CCCC3)cc2C(=O)N([C@@H](C)CO)C[C@@H]1C	–	–	–	–	–	–
CNC[C@H]1Oc2c(cccc2N(C)C)C(=O)N(C)C[C@@H]1C	·	–	–	·	·	·
Cc1c(NC(=O)C(C)OC(=O)COc2cccc3c2OC(C)(C)C3)c(=O)n(-c2ccccc2)n1C (configuration not stated)	·	·	·	114.2	·	·
Cc1cc(C(=O)Nc2cccc3c2O[C@@H](CN(C)S(C)(=O)=O)[C@@H](C)CN([C@H](C)CO)C3=O)n(C)n1	–	–	·	·	·	–
COc1ccc2c3c([nH]c2c1)[C@@H](CO)N(Cc1ccccc1)CC31CN(CC2CC2)C1	·	–	·	·	·	·
CCN(CC)S(=O)(=O)c1cccc(-c2n[nH]c(=S)n2/N=C/c2ccc(OC(F)F)cc2)c1	–	-18.1	–	·	·	–
O=C(CC12CC3CC(CC(C3)C1)C2)N1CCOCC1	·	·	·	115.3	·	·
CN(C)CC(=O)Nc1ccc2c(c1)[C@H]1C[C@H](CC(=O)NC3CCCC3)O[C@H](CO)[C@H]1O2	–	–	–	–	–	–
COCCCNS(=O)(=O)c1ccc2c3c(cccc13)C(=O)S2	·	·	·	–	·	·
C/C=C/c1ccc2c(c1)O[C@H](CN(C)C(=O)CN(C)C)[C@@H](C)CN([C@H](C)CO)S2(=O)=O	–	–	–	–	–	–
Cc1ccc(S(=O)(=O)N(C)Cc2ccc(-c3nnco3)cc2)cc1	·	·	·	108.1	·	·
CCOc1ccc(OCCN(C)Cc2ccccc2)cc1	·	·	–	·	–	·
COc1cc(NS(=O)(=O)c2ccc(N)cc2)nc(OC)n1	–	–	–	–	–	–
Cc1ccccc1-c1ccccc1N	44	–	–	–	·	–
CN(Cc1ccon1)C(=O)CC1C(=O)NCCN1Cc1ccccc1C(F)(F)F (configuration not stated)	–	–	–	–	–	–
COc1ccc(C(=O)N2CCN(C(=O)c3cc(OC)c(OC)c(OC)c3)CC2)cc1	·	·	·	108	·	·
O=C(Nc1ccccc1C(=O)N/N=C/c1ccncc1)c1ccccc1	44	–	–	–	·	–
CCC(C(=O)Nc1ccccc1N1CCCC1)c1ccccc1 (configuration not stated)	–	–	–	–	·	–
CC(C)CC#Cc1ccc2c(c1)O[C@H](CN(C)C(=O)Nc1ccccc1F)[C@@H](C)CN([C@H](C)CO)S2(=O)=O	–	–	–	–	–	–
CCCC#Cc1ccc2c(c1)O[C@@H](CN(C)C(=O)Nc1ccccc1F)[C@H](C)CN([C@@H](C)CO)S2(=O)=O	–	–	–	–	–	16.5
C[C@@H]1CN([C@H](C)CO)C(=O)c2cccc(NS(=O)(=O)c3cn(C)cn3)c2O[C@@H]1CN(C)C(=O)Nc1cccc2ccccc12	–	–	–	–	–	–
O=C(O)c1cc(-c2ccccc2)on1	–	–	·	–	·	–
COCC(=O)N1C[C@@H](C)[C@@H](OC)CN(C)C(=O)c2ccc(NC(=O)c3cc(C)on3)cc2OC[C@@H]1C	–	–	–	–	–	34.1
Cc1c(C(C)C)c(=O)n(-c2ccc(S(=O)(=O)NC(C)C)cc2)n1C	–	–	–	–	·	–
Cc1ccc(-c2cc(C(=O)NNC(=O)c3csc(N4CCOCC4)n3)c3ccccc3n2)cc1	–	-18.9	–	–	–	–
SMILES	FGF22 binding	Ecoli rRNA inh	FN deposition inh	Statin myotox sup	E-selectin induc	SIRT5 block
Cc1cccc(Cn2nc(C)c(NC(=O)c3ccc(F)cc3)c2C)c1	–	–	·	·	–	–
O=C(NN=Cc1ccc2c(c1)OCO2)C1CC1	43	–	–	–	–	·
COc1cc(-c2cc(-c3ccc(F)cc3)nc(N)c2C#N)ccc1O	43.1	–	–	·	–	–
CC(C)CCN1CCN(CC(c2ccccc2)c2ccccc2)CC1CCO (configuration not stated)	43	–	·	–	·	–
COc1ccc(CCNC(=O)Cn2ccc3c(OC)cccc3c2=O)cc1OC	–	–	–	·	–	21
COCC(=O)Nc1ccc2c(c1)OC[C@@H](C)N(CCc1ccccc1)C[C@@H](C)[C@H](OC)CN(C)C2=O	–	–	–	–	–	31.0
COc1ccc([Si](C)(C)[C@@H]2[C@@H](CCO)O[C@]3(C(=O)N(Cc4ccc(NC(=O)[C@H](C)O)cc4)c4ccccc43)[C@H]2C)cc1	–	·	·	·	·	–
Cc1nc2nc(COc3ccccc3)nn2c(C)c1Cl	·	·	·	73.2	·	·
CC(=O)Oc1ccc2oc(=O)c3c(c2c1)CCCN3C(=O)CN1CCN(c2ncccn2)CC1	·	·	·	–	·	·
C=CCOc1ccc(CNc2ccc3[nH]c(=O)[nH]c3c2)cc1	–	-14.3	–	·	–	–
Cn1c(CSc2ncn[nH]2)nc2ccccc21	·	·	·	98.1	·	·
O=C(Cc1cccnc1)N1CC(=O)N2[C@H](CO)[C@H](c3ccc(C4=CCCCC4)cc3)[C@@H]2C1	–	–	–	·	–	–
C/C(CC(=O)Nc1ccc(C)c(Cl)c1)=N\NC(=O)c1ccncc1	44	–	–	·	·	–
C[C@H](CO)N1C[C@H](C)[C@H](CN(C)Cc2ccc(C(F)(F)F)cc2)Oc2ccc(NC(=O)Cn3cnnn3)cc2CC1=O	–	–	·	–	·	–
CCN(CC)S(=O)(=O)c1ccc(N2CCCCC2)c(NC(=O)C2CSC3(C)CCC(=O)N23)c1 (configuration not stated)	–	–	–	–	–	–
O=C1CCCC/C1=C\Nc1ccc(C(=O)O)c(O)c1	–	–	–	–	–	23.1
FC(F)(F)c1cnc(C(c2ccccc2)c2ncn[nH]2)c(Cl)c1 (configuration not stated)	43.3	–	–	–	–	–
Cc1cc2oc(C(=O)N3CCN(Cc4ccccc4)CC3)c(C)c2cc1C	–	-46	–	·	·	–
C[C@H]1CN([C@@H](C)CO)C(=O)c2cc(NC(=O)Cc3cn(C)c4ccccc34)ccc2O[C@H]1CN(C)S(=O)(=O)c1cccs1	–	–	·	?	·	–
COCC(C)n1c(SCC(=O)NC(=O)NCc2ccccc2)nc2ccccc2c1=O (configuration not stated)	44	–	–	–	–	·
O=C(O)CSCC(=O)Nc1ccc(-c2nc3ccccc3s2)cc1	·	–	–	·	–	–
Cc1cccc(C)c1NC(=O)CN(C)C(=O)c1ccc(-n2cncn2)c([N+](=O)[O-])c1	–	–	·	–	50	–
C[C@@H]1CN([C@H](C)CO)C(=O)c2cc(-c3cccc(F)c3)cnc2O[C@H]1CN(C)Cc1cccc(F)c1	·	–	–	–	–	·
O=C(C[C@H]1C[C@H]2c3cc(NC(=O)Nc4ccccc4)ccc3O[C@H]2[C@@H](CO)O1)NCc1ccncc1	–	–	–	–	–	18
